In ChEMBL document CHEMBL3861970, “Penipyridones A-F, Pyridone Alkaloids from Penicillium funiculosum” (J Nat Prod, 2016):
Activity calls are given as the source filed them. The calls are words filed in the database; no cut-off is given here.

Columns and labels:
Assay type in all cases: functional, cell-based
[1] = Cytotoxicity against human K562 cells assessed as growth inhibition after 48 hrs by SRB assay; settings: K562, 48 h
[2] = Cytotoxicity against human HL60 cells assessed as growth inhibition after 48 hrs by SRB assay; settings: HL-60, 48 h
[3] = Cytotoxicity against human HeLa cells assessed as growth inhibition after 48 hrs by SRB assay
[4] = Cytotoxicity against human A549 cells assessed as growth inhibition after 48 hrs by SRB assay; settings: A549, 48 h
[5] = test system: HepG2; assay: Lipid lowering activity in human HepG2 cells assessed as decrease in oleic acid elicited lipid accumulation at 10 uM treated 12 hrs post oleic acid addition measured 6 hrs post dose by oil-red O staining method
Method in brief: (§1)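 HepG2 cells (ATCC origin) grown in DMEM with 10% FBS and penicillin/streptomycin to 70–80% confluence. They were loaded with 100 μM oleic acid in DMEM for 12 h, then exposed for 6 h to 10 μM compound, lovastatin as positive control, or oleic acid alone. Read-outs were Oil-Red O staining (n = 8) or TC/TG determination (n = 3). Each experiment was repeated at least three times; means ± SEM.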

[6] = test system: HepG2; assay: Lipid lowering activity in human HepG2 cells assessed as decrease in total cholesterol level at 10 uM treated 12 hrs post oleic acid addition measured 6 hrs post dose; method in brief: as §1
[7] = test system: HepG2; assay: Lipid lowering activity in human HepG2 cells assessed as decrease in triglyceride level at 10 uM treated 12 hrs post oleic acid addition measured 6 hrs post dose; method in brief: as §1

SMILES | IC50 [1] [µM] | IC50 [2] [µM] | IC50 [3] [µM] | IC50 [4] [µM] | Activity [5] | Activity [6] | Activity [7]
COC(=O)c1c[nH]c([C@@H](O)c2ccccc2)cc1=O | > 50 | > 50 | > 50 | > 50 | Active | Active | Active
NC(=O)c1cn(CCO)c([C@@H](O)c2ccccc2)cc1=O | > 50 | > 50 | > 50 | > 50 | – | – | –
CC(=O)O[C@@H](c1ccccc1)c1cc(=O)c(C(N)=O)cn1CCO | > 50 | > 50 | > 50 | > 50 | Active | Active | Active
NC(=O)c1c[nH]c([C@@H](O)c2ccccc2)cc1=O | > 50 | > 50 | > 50 | > 50 | Active | Active | Active
CC(C)CC(=O)NC(=O)c1cn(CCO)c([C@@H](O)c2ccccc2)cc1=O | > 50 | > 50 | > 50 | > 50 | – | – | –
CC(C)CC(=O)NC(=O)c1c[nH]c([C@@H](O)c2ccccc2)cc1=O | > 50 | > 50 | > 50 | > 50 | – | – | –
CC(=O)O[C@@H](c1ccccc1)c1cc(=O)c(C(=O)NC(=O)CC(C)C)cn1CCO | > 50 | > 50 | > 50 | > 50 | Active | Active | Active
